# The source made the active and inactive calls. The rule behind the calls is not given here.
# Legend:
# [1] = molecular target: T1, Oxysterols receptor LXR-alpha (Homo sapiens) (UniProt Q13133); test: Agonist activity at GAL-linked human LXRalpha expressed in THP1 cells assessed as stimulation of co-activator recruitment by FRET assay relative to GW-3965; type: functional
# T1 sequence (whole entry): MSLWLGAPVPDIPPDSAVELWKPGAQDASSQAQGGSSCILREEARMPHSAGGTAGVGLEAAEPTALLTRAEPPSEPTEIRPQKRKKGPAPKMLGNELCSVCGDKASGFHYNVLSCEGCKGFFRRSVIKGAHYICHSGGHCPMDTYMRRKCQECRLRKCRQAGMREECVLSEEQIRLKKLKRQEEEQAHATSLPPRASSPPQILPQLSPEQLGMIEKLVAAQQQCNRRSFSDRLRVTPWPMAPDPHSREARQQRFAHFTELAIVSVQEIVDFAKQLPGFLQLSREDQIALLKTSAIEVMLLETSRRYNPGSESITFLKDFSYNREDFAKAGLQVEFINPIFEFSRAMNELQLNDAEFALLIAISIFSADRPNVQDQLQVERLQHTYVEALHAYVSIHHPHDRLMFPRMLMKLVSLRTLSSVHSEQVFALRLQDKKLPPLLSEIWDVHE
# Method in brief: (§1)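 Cell-free TR-FRET coactivator recruitment: 20 nM His-tagged hLXRα or hLXRβ, 300 nM biotinylated SRC-1 peptide, Eu-anti-His antibody, APC-streptavidin. 12-point curves from 20 µM; 1 h at 37 °C. Duplicate. %E = maximal coactivator recruitment relative to reference dual agonist in same experiment.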
# [2] = molecular target: T2, Oxysterols receptor LXR-beta (Homo sapiens) (UniProt P55055); test: Agonist activity at GAL-linked human LXRbeta expressed in THP1 cells assessed as stimulation of co-activator recruitment by FRET assay relative to GW-3965; type: functional; method in brief: as §1
# T2 sequence (whole entry): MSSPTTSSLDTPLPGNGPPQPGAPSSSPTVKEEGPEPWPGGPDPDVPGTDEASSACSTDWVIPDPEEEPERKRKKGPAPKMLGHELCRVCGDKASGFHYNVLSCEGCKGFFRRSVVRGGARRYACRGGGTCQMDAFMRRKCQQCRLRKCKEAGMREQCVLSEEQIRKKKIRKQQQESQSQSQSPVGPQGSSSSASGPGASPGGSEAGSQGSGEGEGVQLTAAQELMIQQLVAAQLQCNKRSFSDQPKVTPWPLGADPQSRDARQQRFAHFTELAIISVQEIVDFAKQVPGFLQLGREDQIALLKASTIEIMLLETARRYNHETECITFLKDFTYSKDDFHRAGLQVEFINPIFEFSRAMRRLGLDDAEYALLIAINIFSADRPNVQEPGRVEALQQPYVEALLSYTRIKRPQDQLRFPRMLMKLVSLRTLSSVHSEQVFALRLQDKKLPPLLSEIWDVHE
# THP-1 [3] = test: Increase in ABCA1 gene expression in THP1 cells at 10 uM relative to GW-3965; type: functional, Homo sapiens
# Method in brief: (§2)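 THP-1 cells differentiated with 40 ng/mL PMA for 1 day, then switched to RPMI with 2% lipoprotein-deficient FBS. Compound added 6 h later at 1 or 10 µM in DMSO, incubated 24 h. ABCA1 mRNA by one-step TaqMan qRT-PCR, triplicate, multiplexed with 36B4; fold induction vs DMSO, expressed relative to reference dual agonist.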
# THP-1 [4] = test: Increase in ABCA1 gene expression in THP1 cells at 1 uM relative to GW-3965; type: functional, Homo sapiens; method in brief: as §2
# [5] = molecular target: T3, Oxysterols receptor LXR-beta (Homo sapiens, UniProt P55055); test: Agonist activity at GAL-linked human LXRbeta expressed in THP1 cells assessed as stimulation of co-activator recruitment by FRET assay; type: functional; method in brief: as §1
# T3 sequence (P55055 whole entry): T2 sequence (whole entry)
# [6] = molecular target: T4, Oxysterols receptor LXR-alpha (Homo sapiens, UniProt Q13133); test: Agonist activity at GAL-linked human LXRalpha expressed in THP1 cells assessed as stimulation of coactivator recruitment by FRET assay; type: functional; method in brief: as §1
# T4 sequence (Q13133 whole entry): T1 sequence (whole entry)
# Hepatocyte = test: Induction on FAS gene expression in human primary hepatocytes at 1 uM; type: functional, cell-based
# Method in brief: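 Primary human hepatocytes treated with 1 µM compound; FAS mRNA measured by TaqMan-based qRT-PCR.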
# [7] = molecular target: T4, Oxysterols receptor LXR-alpha; test: Activity at human LXRalpha by Gal4 transactivation assay
# Method in brief: (§3)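 GAL4 DBD fused to hLXRα or hLXRβ LBD in pcDNA3, co-transfected into HepG2 with luciferase reporter. Cells in DMEM with 10% lipoprotein-deficient FBS, 7.5 µM lovastatin, 100 µM mevalonic acid. Ligand added 24 h post-transfection as 11-point curves from 10 µM; luciferase read after 16 h. Run in quadruplicate. %E = max fold induction vs max fold induction of reference dual agonist in same experiment.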
# [8] = molecular target: T2, Oxysterols receptor LXR-beta (Homo sapiens); test: Displacement of [3H]T-0901317 from GAL-linked human LXRbeta expressed in THP1 cells at 20 uM by SPA relative to GW-3965; type: cell-based; settings: THP-1
# Method in brief: (§4)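 Scintillation proximity displacement with His-tagged hLXRα or hLXRβ LBD (200 ng/well) and 30 nM [3H]T0901317. Beads 0.2 mg/well in phosphate buffer with EDTA, NaCl, DTT, CHAPS, 10% glycerol. 12-point curves from 20 µM; shaken 3 h at room temperature. No-competitor wells = 100% binding; nonspecific binding without protein. Efficacy = maximal displacement relative to reference dual agonist.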
# [9] = molecular target: T2, Oxysterols receptor LXR-beta (Homo sapiens); test: Activity at human LXRbeta by Gal4 transactivation assay relative to GW-3965; method in brief: as §3
# [10] = molecular target: T1, Oxysterols receptor LXR-alpha (Homo sapiens); test: Activity at human LXRalpha by Gal4 transactivation assay relative to GW-3965; method in brief: as §3
# Macrophage = test: Induction of APO-AI-dependent cholesterol efflux in mouse macrophages; type: functional, cell-based
# Method in brief: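 Peritoneal macrophages labelled 24 h with [3H]cholesterol (1.0 µCi/mL) plus ACAT inhibitor 58-035 (2 µg/mL), with compound. Then 2–4 h equilibration in label-free medium with compound. Efflux for 4 h into DMEM/0.2% BSA with or without apoAI (15 µg/mL). apoAI-dependent efflux = medium radioactivity as % of total cell plus medium. Triplicate.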
# [11] = molecular target: T1, Oxysterols receptor LXR-alpha (Homo sapiens); test: Displacement of [3H]T-0901317 from GAL-linked human LXRalpha expressed in THP1 cells at 20 uM by SPA relative to GW-3965; type: cell-based; settings: THP-1; method in brief: as §4
# [12] = molecular target: T3, Oxysterols receptor LXR-beta; test: Activity at human LXRbeta by Gal4 transactivation assay; method in brief: as §3
Efficacy [1],Efficacy [2],EC50 [5],EC50 [6],EC50 [7],Efficacy [8],Efficacy [9],Efficacy [10],Efficacy [11],EC50 [12],Activity [2],SMILES,Activity (THP-1 [3]),Activity (THP-1 [4]),Activity (Hepatocyte),Activity (Macrophage)
< 15%,48%,7700 nM,–,–,–,–,–,–,–,–,COc1cccc(C2SC(c3ccc(Cl)cc3)=NN2C(=O)c2ccccc2F)c1OC (stereo not given),–,–,–,–
40%,95%,470 nM,2100 nM,–,–,–,–,–,–,–,COc1cccc(C2SC(c3ccc(F)cc3)=NN2C(=O)c2cc(F)cc(F)c2)c1OC (stereo not given),37%,21%,–,–
50%,80%,980 nM,6700 nM,–,–,–,–,–,–,–,COc1cccc(C2SC(c3ccc(Cl)cc3)=NN2C(=O)c2ccc(F)cc2F)c1OC (stereo not given),40%,23%,–,–
64%,94%,67 nM,1600 nM,346 nM,100%,98%,41%,80%,63 nM,–,COc1cccc([C@H]2SC(c3ccc(Cl)cc3)=NN2C(=O)c2c(F)cc(F)cc2F)c1OC,60%,39%,–,Active
30%,83%,560 nM,1500 nM,–,–,–,–,–,–,–,COc1cccc(C2SC(c3ccc(F)c(F)c3)=NN2C(=O)c2cccc(F)c2)c1OC (stereo not given),47%,27%,–,–
< 15%,82%,250 nM,–,–,–,–,–,–,–,–,COc1cccc(C2SC(c3ccc(F)cc3)=NN2C(=O)c2cccc(Cl)c2)c1OC (stereo not given),36%,13%,–,–
< 15%,–,–,–,–,–,–,–,–,–,< 15%,COc1cccc(C2SC(c3ccc(Cl)cc3)=NN2C(=O)c2ccccc2)c1OC (stereo not given),–,–,–,–
< 15%,–,–,–,–,< 15%,< 15%,< 15%,< 15%,–,< 15%,COc1cccc([C@@H]2SC(c3ccc(Cl)cc3)=NN2C(=O)c2c(F)cc(F)cc2F)c1OC,0%,0%,–,–
43%,92%,160 nM,900 nM,–,–,–,–,–,–,–,COc1cccc(C2SC(c3ccc(F)cc3)=NN2C(=O)c2c(F)cc(Br)cc2F)c1OC (stereo not given),42%,–,–,–
< 15%,74%,970 nM,–,–,–,–,–,–,–,–,COc1cccc(C2SC(c3ccc(F)cc3)=NN2C(=O)c2c(F)ccc(F)c2F)c1OC (stereo not given),42%,35%,–,–
46%,90%,140 nM,2400 nM,–,–,–,–,–,–,–,COc1cccc(C2SC(c3ccc(F)cc3)=NN2C(=O)c2cc(F)ccc2C)c1OC (stereo not given),32%,21%,–,–

# Second part, the compound before the results:
SMILES,Efficacy [1],Efficacy [2],EC50 [5],EC50 [6],EC50 [7],Efficacy [8],Efficacy [9],Efficacy [10],Efficacy [11],EC50 [12],Activity [2],Activity (THP-1 [3]),Activity (THP-1 [4]),Activity (Hepatocyte),Activity (Macrophage)
COc1cccc(C2SC(c3ccc(F)cc3)=NN2C(=O)c2cc(F)c(F)cc2F)c1OC (stereo not given),< 15%,40%,600 nM,–,–,–,–,–,–,–,–,48%,30%,–,–
COc1ccccc1C1SC(c2ccc(Cl)cc2)=NN1C(=O)c1c(F)cc(F)cc1F (stereo not given),80%,110%,35 nM,180 nM,–,–,–,–,–,–,–,54%,57%,–,–
COc1cccc(C2SC(c3ccc(C)cc3)=NN2C(=O)c2c(F)cc(F)cc2F)c1OC (stereo not given),52%,98%,200 nM,1400 nM,–,–,–,–,–,–,–,34%,24%,–,–
O=S(=O)(c1ccccc1)N(CC(F)(F)F)c1ccc(C(O)(C(F)(F)F)C(F)(F)F)cc1,–,–,–,–,–,–,–,–,–,–,–,–,–,Active,–
COc1cccc(C2SC(c3ccc(Cl)cc3)=NN2C(=O)c2c(F)cc(F)cc2F)c1 (stereo not given),< 15%,60%,3700 nM,–,–,–,–,–,–,–,–,–,–,–,–
O=C(c1c(F)cc(F)cc1F)N1N=C(c2ccc(F)cc2)SC1c1ccccc1OC(F)F (stereo not given),76%,90%,150 nM,1900 nM,–,–,–,–,–,–,–,–,26%,–,–
O=C(c1c(F)cc(F)cc1F)N1N=C(c2ccc(Cl)cc2)SC1c1ccccc1OC(F)(F)F (stereo not given),< 15%,31%,3400 nM,–,–,–,–,–,–,–,–,23%,–,–,–
COc1cccc(C2SC(c3ccc(F)cc3)=NN2C(=O)c2cc(F)c(F)c(OC)c2F)c1OC (stereo not given),64%,100%,81 nM,700 nM,–,–,–,–,–,–,–,59%,30%,–,–
COc1ccccc1C1(C)SC(c2ccc(F)cc2)=NN1C(=O)c1c(F)cc(F)cc1F (stereo not given),< 15%,50%,4000 nM,–,–,–,–,–,–,–,–,–,–,–,–
O=C(c1c(F)cc(F)cc1F)N1N=C(c2ccc(Cl)cc2)SC1c1cccc2c1OC(F)(F)O2 (stereo not given),71%,74%,800 nM,3900 nM,–,–,–,–,–,–,–,61%,35%,–,–
COc1cccc(C2SC(c3ccc(Cl)c(Cl)c3)=NN2C(=O)c2c(F)cc(F)cc2F)c1OC (stereo not given),< 15%,51%,> 10000 nM,–,–,–,–,–,–,–,–,46%,18%,–,–
COc1cc(F)ccc1C1SC(c2ccc(F)cc2)=NN1C(=O)c1c(F)cc(F)cc1F (stereo not given),92%,100%,6 nM,70 nM,–,–,–,–,–,–,–,59%,99%,–,–
O=C(O)Cc1cccc(OCCCN(Cc2cccc(C(F)(F)F)c2Cl)CC(c2ccccc2)c2ccccc2)c1,100%,100%,27 nM,97 nM,66 nM,100%,100%,100%,100%,4 nM,–,100%,100%,Active,–
COc1cc(F)c(C(=O)N2N=C(c3ccc(F)cc3)SC2c2cccc(OC)c2OC)c(F)c1 (stereo not given),47%,100%,170 nM,900 nM,–,–,–,–,–,–,–,42%,81%,–,–

# From ChEMBL document CHEMBL1148736, “N-Acylthiadiazolines, a new class of liver X receptor agonists with selectivity for LXRbeta” (J Med Chem, 2007)
